Measured values published in ChEMBL document CHEMBL4251758, “Small Molecule Inhibition of MicroRNA miR-21 Rescues Chemosensitivity of Renal-Cell Carcinoma to Topotecan” (J Med Chem, 2018).
Calls of active or inactive are those of the source. The rule behind the calls is not given here.

Tested on: A498
Test: Inhibition of colony formation of human A498 cells after 2 weeks by crystal violet staining-based microscopic analysis
Format: functional, cell-based
Conditions: A498, 336 h
How it was run: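 A498 cells, 10,000 per well, seeded in 0.45% low-melt agarose in DMEM over a 0.7% agarose base layer, containing increasing compound concentrations or DMSO (0.1% final), in triplicate. For combinations, the inhibitor was held at 10 μM. After 2 weeks, colonies were stained with 0.1% crystal violet and imaged by z-stack microscopy. Colony counts were normalized to DMSO; IC50 from sigmoidal fit.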

Row | Structure (SMILES) | IC50 [nM]
1 | CC[C@@]1(O)C(=O)OCc2c1cc1n(c2=O)Cc2cc3c(CN(C)C)c(O)ccc3nc2-1 [TOPOTECAN] | 2000

Tested on: not listed separately
Test: Stabilization of pre-miR-21 RNA (unknown origin) assessed as increase in melting temperature at 10 uM by UV-spectrophotometric analysis
Conditions: not given
How it was run: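 Melting-curve analysis of precursor miR-21 RNA run with test compound, with DMSO as the reference condition and tobramycin (10 μM) as a positive control for RNA binding and stabilisation. Read-out is the shift in melting temperature of pre-miR-21 relative to the DMSO sample.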

Row | Structure (SMILES) | ΔTm [°C]
2 | NC[C@H]1O[C@H](O[C@H]2[C@H](O)[C@@H](O[C@H]3O[C@H](CO)[C@@H](O)[C@H](N)[C@H]3O)[C@H](N)C[C@@H]2N)[C@H](N)C[C@@H]1O | 19

Tested on: A498
Test: Induction of apoptosis in human A498 cells assessed as increase in caspase-3/7 activity at 1 uM after 24 hrs by Caspase-Glo 3/7 assay relative to control
Format: functional
Conditions: not given

Row | Structure (SMILES) | fold change (FC)
3 | CC[C@@]1(O)C(=O)OCc2c1cc1n(c2=O)Cc2cc3c(CN(C)C)c(O)ccc3nc2-1 [TOPOTECAN] | 3

Tested on: microRNA 21
Test: Inhibition of miR-21 RNA in human HeLa cells harboring miR-21 binding sequence in 3'-UTR of firefly luciferase gene assessed as increase in luciferase expression incubated for 48 hrs by Bright-Glo luciferase reporter gene assay relative to control
Format: cell-based
Conditions: not given
How it was run: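 HeLa-miR21-Luc stable line (miR-21 site in the firefly luciferase 3′-UTR), 1000 cells per well. Compound or DMSO (0.1% final) added after overnight attachment, in triplicate, for 48 h. Bright-Glo luminescence was normalized to XTT viability (450 nm) and expressed as fold change relative to DMSO. At least three independent experiments.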

Row | Structure (SMILES) | fold change (FC)
4 | Nc1c(-c2nc(-c3cccs3)no2)nnn1-c1cccc(C(F)(F)F)c1 | 1.08
5 | COc1cccc(-n2nnc(-c3nc(-c4ccccc4)no3)c2N)c1 | 2.19
6 | Nc1c(-c2nc(-c3cccs3)no2)nnn1-c1ccc2ccccc2c1 | 1.39
7 | CC(C)c1cccc(-n2nnc(-c3nc(-c4cccs4)no3)c2N)c1 | 1.82
8 | Nc1c(-c2nc(-c3cccs3)no2)nnn1-c1cccc(-c2ccccc2)c1 | 1.06
9 | CN(C)c1cccc(-n2nnc(-c3nc(-c4cccs4)no3)c2N)c1 | 2.56
10 | Nc1c(-c2nnc(-c3cccs3)o2)nnn1-c1cccc(F)c1 | 1.6
11 | Nc1c(-c2nc(-c3cccs3)no2)nnn1-c1ccccc1 | 1.01
12 | Fc1cccc(-n2cc(-c3nc(-c4cccs4)no3)nn2)c1 | 1.7
13 | CCOc1ccc(-c2noc(-c3nnn(-c4cccc(/C(C)=N/O)c4)c3N)n2)cc1 | 3.14
14 | Nc1c(-c2nc(-c3cccs3)no2)nnn1-c1ccccc1CO | 2.23
15 | COc1cccc(-n2nnc(-c3nc(-c4ccco4)no3)c2N)c1 | 2.19
16 | COc1cccc(-n2cc(-c3nc(-c4cccs4)no3)nn2)c1 | 2.2
17 | COc1ccc(-c2noc(-c3nnn(-c4cccc(/C(C)=N/O)c4)c3N)n2)cc1 | 1.51
18 | CCc1cccc(-n2nnc(-c3nc(-c4cccs4)no3)c2N)c1 | 1.63
19 | COc1cccc(-n2nnc(-c3nc(-c4ccccn4)no3)c2N)c1 | 2.23
20 | Nc1c(-c2nc(-c3cccs3)no2)nnn1-c1cccc(CO)c1 | 1.67
21 | C#CCOc1cccc(-n2nnc(-c3nc(-c4cccs4)no3)c2N)c1 | 1.61

Row | Structure (SMILES) | fold change (FC)
22 | Nc1c(-c2nc(-c3cccs3)no2)nnn1-c1cccc(O)c1 | 2.19
23 | C/C(=N\O)c1cccc(-n2nnc(-c3nc(-c4cccs4)no3)c2N)c1 | 4.54
24 | C/C(=N\O)c1cccc(-n2nnc(-c3nc(-c4ccc(O)cc4)no3)c2N)c1 | 1.98
25 | C=CCOc1ccc(-c2noc(-c3nnn(-c4cccc(/C(C)=N/O)c4)c3N)n2)cc1 | 2.96
26 | COc1ccccc1-n1nnc(-c2nc(-c3cccs3)no2)c1N | 2.02
27 | C/C(=N\O)c1cccc(-n2nnc(-c3nc(-c4ccc(OC(C)C)cc4)no3)c2N)c1 | 1.19
28 | COc1cccc(-n2nnc(-c3nnc(-c4cccs4)o3)c2N)c1 | 2.68
29 | c1ccc(-n2cc(-c3nc(-c4cccs4)no3)nn2)cc1 | 1.41
30 | C#CCOc1ccc(-n2nnc(-c3nc(-c4cccs4)no3)c2N)cc1 | 1.47
31 | Nc1c(-c2nc(-c3cccs3)no2)nnn1-c1ccc(CO)cc1 | 2.14
32 | Nc1c(-c2nc(-c3cccs3)no2)nnn1-c1cccc(OC(F)(F)F)c1 | 1.4
33 | Nc1c(-c2nc(-c3cccs3)no2)nnn1-c1cccc(F)c1 | 1.93
34 | COc1cc(OC)cc(-n2nnc(-c3nc(-c4cccs4)no3)c2N)c1 | 2.3
35 | Cc1cccc(-n2nnc(-c3nc(-c4cccs4)no3)c2N)c1C | 1.89
36 | CC(C)c1cccc(-n2nnc(-c3nnc(-c4cccs4)o3)c2N)c1 | 1.72
37 | CC(=O)c1cccc(-n2nnc(-c3nc(-c4cccs4)no3)c2N)c1 | 2.46
38 | COc1cccc(-n2nnc(-c3nc(-c4cccs4)no3)c2N)c1 | 2.84
39 | Nc1c(-c2nc(-c3cccs3)no2)nnn1-c1cccc(C(=O)c2ccccc2)c1 | 1.82

Tested on: microRNA 21
Test: Inhibition of miR-21 RNA (unknown origin) transfected in human HeLa cells at 0.1 to 1000 nM after 48 hrs by Bright-Glo luciferase reporter gene assay
Format: cell-based
Conditions: not given

Row | Structure (SMILES) | inhibition
40 | CC[C@@]1(O)C(=O)OCc2c1cc1n(c2=O)Cc2cc3c(CN(C)C)c(O)ccc3nc2-1 [TOPOTECAN] | inactive
